Measured values from ChEMBL document CHEMBL2157910, “Structure-activity relationship studies of 4-benzyl-1H-pyrazol-3-yl β-d-glucopyranoside derivatives as potent and selective sodium glucose co-transporter 1 (SGLT1) inhibitors with therapeutic activity on postprandial hyperglycemia” (Bioorg Med Chem, 2012).
Converted amounts (≈) assume the structure as drawn. The source made the active and inactive calls. The rule behind the calls is not given here.

Columns and labels:
[1] = biological target: T1, Sodium/glucose cotransporter 2 (Homo sapiens, UniProt P31639); assay: Inhibition of human SGLT2 expressed in COS7 cells assessed as reduction of [14C]-AMG uptake; type: cell-based, COS-7
T1 sequence (P31639 whole entry): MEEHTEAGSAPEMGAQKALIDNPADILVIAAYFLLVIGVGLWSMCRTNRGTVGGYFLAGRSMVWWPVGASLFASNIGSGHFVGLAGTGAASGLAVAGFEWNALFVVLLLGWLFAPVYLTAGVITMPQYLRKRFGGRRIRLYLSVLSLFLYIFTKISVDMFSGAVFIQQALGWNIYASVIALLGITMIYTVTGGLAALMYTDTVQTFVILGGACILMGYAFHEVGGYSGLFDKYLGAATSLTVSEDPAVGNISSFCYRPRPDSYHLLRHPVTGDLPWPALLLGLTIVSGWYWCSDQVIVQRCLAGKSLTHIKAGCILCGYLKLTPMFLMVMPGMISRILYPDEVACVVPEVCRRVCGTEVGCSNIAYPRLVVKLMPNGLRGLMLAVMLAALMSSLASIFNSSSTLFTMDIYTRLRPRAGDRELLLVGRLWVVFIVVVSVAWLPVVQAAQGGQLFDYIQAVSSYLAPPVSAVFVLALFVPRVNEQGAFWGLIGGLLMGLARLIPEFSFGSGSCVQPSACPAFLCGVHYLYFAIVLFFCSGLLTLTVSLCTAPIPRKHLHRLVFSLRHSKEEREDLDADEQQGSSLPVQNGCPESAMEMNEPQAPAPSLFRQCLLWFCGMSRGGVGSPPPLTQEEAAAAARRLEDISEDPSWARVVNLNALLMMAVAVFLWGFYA

Rattus norvegicus [2] = assay: Antihyperglycemic activity in po dosed Wistar rat streptozotocin-nicotinamide-induced diabetic model assessed as reduction of plasma glucose level after 1 hr by oral mixed carbohydrate tolerance test; type: functional, organism-based
In short: (§1)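 Male Wistar rats (8 weeks) given nicotinamide 230 mg/kg i.p., then streptozotocin 85 mg/kg i.v. 15 min later; after 1 week, rats above 250 mg/dL plasma glucose at 1 h in a 2 g/kg glucose tolerance test were used. Overnight-fasted rats were dosed orally in 0.5% CMC, then immediately loaded with 2 g/kg starch/sucrose/lactose (6:3:1). Plasma glucose by glucose oxidase; n = 7; Dunnett's test versus vehicle.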

Rattus norvegicus [3] = assay: Toxicity in Wistar rat assessed as overnight urinary glucose excretion at 10 mg/kg, po; type: organism-based, Urine; parameters: dose 10 mg/kg, route oral; conditions: in vivo
In short: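 Male Wistar rats (8 weeks) in metabolic cages, fasted 08:00 to next morning. At 16:00 they received 10 mg/kg orally in 0.5% CMC or vehicle, and urine was collected until 08:00. Urine glucose by glucose oxidase; n = 5; F-test then Student's t or Welch's test versus vehicle.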

[4] = Solubility of the compound in distilled water; type: physicochemical
In short: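 Solubility measured in distilled water, with filtrate concentration quantified by HPLC.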

[5] = Metabolic stability of the compound in rat intestinal microsomes assessed as compound remaining at 50 uM after 60 mins; type: ADME, Intestine; conditions: for remaining at 1 h, 50 µM: intestinal microsomes, read-out: Stability; for Stability: microsomes, 1 h, 50 µM
In short: (§2)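 50 µM final compound incubated at 37 °C with 0.8 mg/mL rat intestinal microsomes, 1 mg/mL NADPH, 50 mM ammonium acetate (pH 5.0) and 10 mM MgCl2. Levels measured by LC–MS at 0, 30 and 60 min; reported as % remaining relative to 0 min.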

Rattus norvegicus [6] = assay: Toxicity in Wistar rat streptozotocin-nicotinamide-induced diabetic model assessed as diarrhea at 1 to 10 mg/kg, po; type: organism-based; parameters: dose 1-10 mg/kg, route oral; conditions: in vivo
Rattus norvegicus [7] = assay: Toxicity in Wistar rat streptozotocin-nicotinamide-induced diabetic model assessed as soft feces at 1 to 10 mg/kg, po; type: organism-based; parameters: dose 1-10 mg/kg, route oral; conditions: in vivo
[8] = biological target: T2, Sodium/glucose cotransporter 1 (Rattus norvegicus, UniProt P53790); assay: Inhibition of rat SGLT1 expressed in COS7 cells assessed as reduction of [14C]-AMG uptake; type: cell-based, COS-7
T2 sequence (P53790 whole entry): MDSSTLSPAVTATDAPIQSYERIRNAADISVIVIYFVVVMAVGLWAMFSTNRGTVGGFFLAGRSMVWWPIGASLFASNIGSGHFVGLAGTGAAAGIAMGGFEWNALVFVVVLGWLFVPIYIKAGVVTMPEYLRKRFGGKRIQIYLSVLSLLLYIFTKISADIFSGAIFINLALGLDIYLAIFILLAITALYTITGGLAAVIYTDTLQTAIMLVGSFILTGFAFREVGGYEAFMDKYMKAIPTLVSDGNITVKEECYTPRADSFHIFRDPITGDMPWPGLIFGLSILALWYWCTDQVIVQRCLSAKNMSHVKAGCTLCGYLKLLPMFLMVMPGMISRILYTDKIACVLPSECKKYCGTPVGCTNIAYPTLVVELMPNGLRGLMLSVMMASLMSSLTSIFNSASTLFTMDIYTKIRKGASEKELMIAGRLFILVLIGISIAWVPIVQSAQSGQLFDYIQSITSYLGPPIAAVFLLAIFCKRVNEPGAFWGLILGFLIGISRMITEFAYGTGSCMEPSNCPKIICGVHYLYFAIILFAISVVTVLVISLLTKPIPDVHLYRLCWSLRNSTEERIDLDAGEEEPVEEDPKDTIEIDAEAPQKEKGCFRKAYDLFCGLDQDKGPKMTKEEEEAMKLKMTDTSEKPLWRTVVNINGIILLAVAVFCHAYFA

[9] = biological target: T3, Sodium/glucose cotransporter 2 (Rattus norvegicus, UniProt P53792); assay: Inhibition of rat SGLT2 expressed in COS7 cells assessed as reduction of [14C]-AMG uptake; type: cell-based, COS-7
T3 sequence (P53792 whole entry): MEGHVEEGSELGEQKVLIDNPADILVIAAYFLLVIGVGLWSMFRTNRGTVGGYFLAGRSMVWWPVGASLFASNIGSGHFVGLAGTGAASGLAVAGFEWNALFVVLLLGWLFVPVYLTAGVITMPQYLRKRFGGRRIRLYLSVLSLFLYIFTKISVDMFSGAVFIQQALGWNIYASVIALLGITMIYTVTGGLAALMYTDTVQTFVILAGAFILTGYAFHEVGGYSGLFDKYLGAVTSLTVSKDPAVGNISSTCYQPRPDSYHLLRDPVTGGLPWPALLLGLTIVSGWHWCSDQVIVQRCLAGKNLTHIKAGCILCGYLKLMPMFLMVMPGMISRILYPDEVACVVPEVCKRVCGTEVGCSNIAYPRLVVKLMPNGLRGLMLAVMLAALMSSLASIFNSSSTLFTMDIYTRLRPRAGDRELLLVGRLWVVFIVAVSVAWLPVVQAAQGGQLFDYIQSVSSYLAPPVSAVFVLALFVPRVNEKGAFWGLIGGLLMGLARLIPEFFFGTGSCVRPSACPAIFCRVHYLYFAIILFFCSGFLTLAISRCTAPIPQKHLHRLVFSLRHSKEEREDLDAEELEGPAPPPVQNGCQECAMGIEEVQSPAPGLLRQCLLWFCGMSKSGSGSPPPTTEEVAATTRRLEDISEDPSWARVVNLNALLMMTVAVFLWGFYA

[10] = Metabolic stability of the compound in rat intestinal microsomes assessed as compound remaining at 50 uM after 30 mins; type: ADME, Intestine; conditions: for remaining at 0.5 h, 50 µM: intestinal microsomes, read-out: Stability; for Stability: microsomes, 0.5 h, 50 µM; in short: as §2
Rattus norvegicus [11] = assay: Antihyperglycemic activity in Wistar rat streptozotocin-nicotinamide-induced diabetic model assessed as reduction of plasma glucose level at 1 mg/kg, po after 1 hr by oral mixed carbohydrate tolerance test; type: functional, organism-based; parameters: dose 1 mg/kg; in short: as §1

SMILES | IC50 [1] [µM] | further results
OC[C@H]1O[C@@H](Oc2n[nH]c(C(F)(F)F)c2Cc2ccccc2)[C@H](O)[C@@H](O)[C@@H]1O | 0.342 | 
CC(C)c1[nH]nc(O[C@@H]2O[C@H](CO)[C@@H](O)[C@H](O)[C@H]2O)c1Cc1ccc(C#N)cc1 | 3.58 | 
CCc1ccc(Cc2c(C(C)C)n[nH]c2O[C@@H]2O[C@H](CO)[C@@H](O)[C@H](O)[C@H]2O)cc1 | 0.068 | 
OC[C@H]1O[C@@H](Oc2n[nH]c(C(F)(F)F)c2Cc2ccc(OCc3ccccc3)cc2)[C@H](O)[C@@H](O)[C@@H]1O | 0.007 | 
Cc1cc(O)ccc1Cc1c(O[C@@H]2O[C@H](CO)[C@@H](O)[C@H](O)[C@H]2O)n[nH]c1C(C)C |  | Activity (Rattus norvegicus [2]): Dose-dependent effect
OC[C@H]1O[C@@H](Oc2[nH]nc(C(F)(F)F)c2Cc2cccc(OCc3ccccc3)c2)[C@H](O)[C@@H](O)[C@@H]1O | 5.68 | 
CC(C)c1[nH]nc(O[C@@H]2O[C@H](CO)[C@@H](O)[C@H](O)[C@H]2O)c1Cc1ccc(F)cc1 | 4.14 | 
OC[C@H]1O[C@@H](Oc2[nH]nc(C(F)(F)F)c2Cc2ccc(O)cc2)[C@H](O)[C@@H](O)[C@@H]1O | 0.154 | 
OC[C@H]1O[C@@H](Oc2n[nH]c(C3CC3)c2Cc2ccccc2OCc2ccccc2)[C@H](O)[C@@H](O)[C@@H]1O | 156 | 
CCc1ccccc1Cc1c(O[C@@H]2O[C@H](CO)[C@@H](O)[C@H](O)[C@H]2O)n[nH]c1C(C)C | 14.1 | 
Cc1ccccc1Cc1c(C(C)C)n[nH]c1O[C@@H]1O[C@H](CO)[C@@H](O)[C@H](O)[C@H]1O | 18.5 | 
CC(C)c1[nH]nc(O[C@@H]2O[C@H](CO)[C@@H](O)[C@H](O)[C@H]2O)c1Cc1cccc(O)c1 | 13.3 | 
COc1ccccc1Cc1c(O[C@@H]2O[C@H](CO)[C@@H](O)[C@H](O)[C@H]2O)n[nH]c1C(C)C | 204 | 
Cc1cccc(Cc2c(O[C@@H]3O[C@H](CO)[C@@H](O)[C@H](O)[C@H]3O)n[nH]c2C(C)C)c1 | 5.98 | 
CCOC(=O)OC[C@H]1O[C@@H](Oc2ccccc2Cc2ccc(OC)cc2)[C@H](O)[C@@H](O)[C@@H]1O [SERGLIFLOZIN ETABONATE] |  | Activity (Rattus norvegicus [3]): 53.3 mg
CCc1[nH]nc(O[C@@H]2O[C@H](CO)[C@@H](O)[C@H](O)[C@H]2O)c1Cc1ccccc1OCc1ccccc1 | 13.9 | 
CC(C)c1[nH]nc(O[C@@H]2O[C@H](CO)[C@@H](O)[C@H](O)[C@H]2O)c1Cc1ccccc1C#N | 65.7 | 

SMILES | IC50 [1] [µM] | further results
CC(C)c1[nH]nc(O[C@@H]2O[C@H](CO)[C@@H](O)[C@H](O)[C@H]2O)c1Cc1ccccc1 | 2.02 | solubility [4]: 19000 µg/mL (≈ 50.2 mM)
Cc1ccc(Cc2c(O[C@@H]3O[C@H](CO)[C@@H](O)[C@H](O)[C@H]3O)n[nH]c2C(C)C)c(C)c1 | 6.01 | solubility [4]: 3700 µg/mL (≈ 9.1 mM); Activity (Rattus norvegicus [3]): 0.8 mg; remaining at 1 h, 50 µM [5]: 67%; Activity (Rattus norvegicus [2]): Dose-dependent effect; Activity (Rattus norvegicus [6]): Non-toxic; Activity (Rattus norvegicus [7]): Non-toxic; IC50 [8]: 0.067 µM; IC50 [9]: 4.65 µM; remaining at 0.5 h, 50 µM [10]: 91%
Cc1cc(O)ccc1Cc1c(C(C)C)n[nH]c1O[C@@H]1O[C@H](CO)[C@@H](O)[C@H](O)[C@H]1O | 6.89 | IC50 [8]: 0.183 µM; IC50 [9]: 4.37 µM
OC[C@H]1O[C@@H](Oc2[nH]nc(C(F)(F)F)c2Cc2cccc(O)c2)[C@H](O)[C@@H](O)[C@@H]1O | 2.79 | 
OC[C@H]1O[C@@H](Oc2n[nH]c(C(F)(F)F)c2Cc2ccccc2O)[C@H](O)[C@@H](O)[C@@H]1O | 14.9 | 
COc1ccc(Cc2c(O[C@@H]3O[C@H](CO)[C@@H](O)[C@H](O)[C@H]3O)n[nH]c2C(C)C)cc1 | 0.377 | 
CC(C)c1n[nH]c(O[C@@H]2O[C@H](CO)[C@@H](O)[C@H](O)[C@H]2O)c1Cc1ccccc1F | 1.39 | 
CC(C)c1[nH]nc(O[C@@H]2O[C@H](CO)[C@@H](O)[C@H](O)[C@H]2O)c1Cc1ccccc1O | 75.9 | 
CC(C)(C)c1[nH]nc(O[C@@H]2O[C@H](CO)[C@@H](O)[C@H](O)[C@H]2O)c1Cc1ccccc1OCc1ccccc1 | 64.7 | 
CC(C)c1[nH]nc(O[C@@H]2O[C@H](CO)[C@@H](O)[C@H](O)[C@H]2O)c1Cc1ccccc1OCc1ccccc1 | 74 | solubility [4]: 240 µg/mL (≈ 0.495 mM); Activity (Rattus norvegicus [3]): 0.4 mg; remaining at 1 h, 50 µM [5]: 51%; IC50 [8]: 0.308 µM; IC50 [9]: 100 µM; remaining at 0.5 h, 50 µM [10]: 71%
OC[C@H]1O[C@@H](Oc2n[nH]c(C(F)(F)F)c2Cc2ccccc2OCc2ccccc2)[C@H](O)[C@@H](O)[C@@H]1O | 14 | Stability [5]: Unstable; IC50 [8]: 0.227 µM; IC50 [9]: 40.8 µM; Stability [10]: Unstable
Cc1[nH]nc(O[C@@H]2O[C@H](CO)[C@@H](O)[C@H](O)[C@H]2O)c1Cc1ccccc1OCc1ccccc1 | 5.01 | 
Cc1ccc(Cc2c(O[C@@H]3O[C@H](CO)[C@@H](O)[C@H](O)[C@H]3O)n[nH]c2C(C)C)cc1 | 0.231 | 
CC(C)c1n[nH]c(O[C@@H]2O[C@H](CO)[C@@H](O)[C@H](O)[C@H]2O)c1Cc1ccccc1C(F)(F)F | 60.5 | 
O=C(CCc1ccc(O)cc1)c1c(O)cc(O)cc1O[C@@H]1O[C@H](CO)[C@@H](O)[C@H](O)[C@H]1O [PHLORIZIN] |  | Stability [5]: Unstable; IC50 [9]: 0.096 µM; Activity (Rattus norvegicus [11]): inactive; Stability [10]: Unstable
CC(C)c1[nH]nc(O[C@@H]2O[C@H](CO)[C@@H](O)[C@H](O)[C@H]2O)c1Cc1ccc(O)cc1 | 0.285 | 
